Laboratory results published in ChEMBL document CHEMBL3745677, “Discovery of 6-(4-{[5-Cyclopropyl-3-(2,6-dichlorophenyl)isoxazol-4-yl]methoxy}piperidin-1-yl)-1-methyl-1H-indole-3-carboxylic Acid: A Novel FXR Agonist for the Treatment of Dyslipidemia” (J Med Chem, 2015).

What was measured:
[1] = Cmax in cynomolgus monkey at 3 mg/kg, po by LC-MS/MS analysis; type: ADME, organism-based, Macaca fascicularis; set-up: dose 3 mg/kg, route oral; conditions: in vivo
How it was run: (§1)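 Sprague Dawley rats, Beagle dogs and Cynomolgus monkeys were dosed IV at 1 mg/kg (rat, dog) or 0.91 mpk (monkey) in 5% Solutol/5% EtOH in saline. Oral/nasogastric dosing was 3 mpk in 1.0% CMC/0.25% PS80/0.05% antifoam in purified water. Samples were processed to plasma and analysed by LC-MS/MS; values are mean ± SD, N=2-3.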

[2] = AUC (0 to 24 hrs) in beagle dog at 1 mg/kg, iv by LC-MS/MS analysis; type: ADME, organism-based, Canis lupus familiaris; set-up: time < 24 hr, dose 1 mg/kg, route intravenous; conditions: in vivo; how it was run: as §1
[3] = Initial plasma concentration in Sprague-Dawley rat at 1 mg/kg, iv by LC-MS/MS analysis; type: ADME, organism-based
How it was run: (§2)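 Intravenous dose given in 5% Solutol / 5% EtOH in saline (1 mg/kg rat and dog, 0.91 mpk monkey). Plasma samples collected and analyzed by LC-MS/MS; parameters reported as mean ± SD, N=2-3.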

Mus musculus [4] = experiment: Antidyslipidemic activity in western-diet fed mouse expressing LDL-receptor (-/-) assessed as decrease in low density lipoprotein level at 1 mg/kg qd for a week administered via gavage by FPLC analysis; type: functional; conditions: po
How it was run: (§3)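 LDLR null male mice, six per group, were dosed by gavage once daily for one week (vehicle 5% Solutol, 5% EtOH, 1% wt/v CMC; 5 mL/kg). Serum was collected by cardiac puncture on day 7 under CO2 anaesthesia. Pooled serum from each treatment group was fractionated by FPLC to quantify VLDL and LDL.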

[5] = AUC (0 to 24 hrs) in Sprague-Dawley rat at 3 mg/kg, po by LC-MS/MS analysis; type: ADME, organism-based; set-up: time < 24 hr, dose 3 mg/kg, route oral; conditions: in vivo; how it was run: as §1
[6] = AUC (0 to 24 hrs) in cynomolgus monkey at 0.91 mg/kg, iv by LC-MS/MS analysis; type: ADME, organism-based, Macaca fascicularis; set-up: dose 0.91 mg/kg, time < 24 hr, route intravenous; conditions: in vivo; how it was run: as §1
[7] = Cmax in beagle dog at 3 mg/kg, po by LC-MS/MS analysis; type: ADME, organism-based, Canis lupus familiaris; set-up: dose 3 mg/kg, route oral; conditions: in vivo; how it was run: as §1
[8] = Fraction unbound in rat plasma; type: ADME, cell-free
Rattus norvegicus [9] = experiment: Antidyslipidemic activity in ZDF rat assessed as VLDL level at 3 mg/kg for 9 days by FPLC analysis (reference value: 35 mg/dL); type: functional, Zucker
Mus musculus [10] = experiment: Antidyslipidemic activity in western-diet fed mouse expressing LDL-receptor (-/-) assessed as decrease in very-low density lipoprotein level at 10 mg/kg qd for a week administered via gavage by FPLC analysis; type: functional; conditions: po; how it was run: as §3
[11] = Clearance in Sprague-Dawley rat at 1 mg/kg, iv by LC-MS/MS analysis; type: ADME, organism-based; conditions: in vivo; how it was run: as §1
Rattus norvegicus [12] = experiment: Antidyslipidemic activity in ZDF rat assessed as VLDL level at 10 mg/kg for 9 days by FPLC analysis (reference value: 35 mg/dL); type: functional, Zucker
Rattus norvegicus [13] = experiment: Antidyslipidemic activity in ZDF rat assessed as HDL level at 10 mg/kg for 9 days by FPLC analysis (reference value: 48.3 mg/dL); type: functional, Zucker
Mus musculus [14] = experiment: Antidyslipidemic activity in western-diet fed mouse expressing LDL-receptor (-/-) assessed as decrease in low density lipoprotein level at 3 mg/kg qd for a week administered via gavage by FPLC analysis; type: functional; conditions: po; how it was run: as §3
Rattus norvegicus [15] = experiment: Antidyslipidemic activity in ZDF rat assessed as HDL level at 3 mg/kg for 9 days by FPLC analysis (reference value: 48.3 mg/dL); type: functional, Zucker
[16] = AUC (0 to 24 hrs) in beagle dog at 3 mg/kg, po by LC-MS/MS analysis; type: ADME, organism-based, Canis lupus familiaris; set-up: dose 3 mg/kg, time < 24 hr, route oral; conditions: in vivo; how it was run: as §1
Mus musculus [17] = experiment: Antidyslipidemic activity in western-diet fed mouse expressing LDL-receptor (-/-) assessed as decrease in triglyceride level at 10 mg/kg qd for a week administered via gavage […]; type: functional; conditions: po
How it was run: (§4)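 Male LDLR null mice, six per group, were gavaged once daily for one week with compound (in situ sodium salt) or vehicle (5% Solutol, 5% EtOH, 1% wt/v CMC) at 5 mL/kg. On day 7 they were bled by cardiac puncture under CO2 anaesthesia. Serum cholesterol and triglycerides were measured enzymatically on a clinical chemistry analyser (mean ± SD, n=6). ED50 was obtained by nonlinear regression.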

[18] = Terminal half life in Sprague-Dawley rat at 1 mg/kg, iv by LC-MS/MS analysis; type: ADME, organism-based; conditions: in vivo, read-out: beta t1/2 (converted); how it was run: as §2
Rattus norvegicus [19] = experiment: Antidyslipidemic activity in ZDF rat assessed as VLDL level at 10 mg/kg cotreated with 0.3 mg/kg rosiglitazone for 9 days by FPLC analysis (reference value: 35 mg/dL); type: functional, Zucker
[20] = Volume of distribution at steady state in cynomolgus monkey at 0.91 mg/kg, iv by LC-MS/MS analysis; type: ADME, organism-based, Macaca fascicularis; conditions: in vivo, read-out: Vdss; how it was run: as §2
Mus musculus [21] = experiment: Antidyslipidemic activity in western-diet fed mouse expressing LDL-receptor (-/-) assessed as decrease in total cholesterol level at 10 mg/kg qd for a week administered via gavage […]; type: functional; conditions: po; how it was run: as §4
Mus musculus [22] = experiment: Antidyslipidemic activity in western-diet fed mouse expressing LDL-receptor (-/-) assessed as decrease in low density lipoprotein level at 10 mg/kg qd for a week administered via gavage by FPLC analysis; type: functional; conditions: po; how it was run: as §3
Rattus norvegicus [23] = experiment: Antidyslipidemic activity in ZDF rat assessed as HDL level at 10 mg/kg cotreated with 0.3 mg/kg rosiglitazone for 9 days by FPLC analysis (reference value: 48.3 mg/dL); type: functional, Zucker
Rattus norvegicus [24] = experiment: Antidyslipidemic activity in ZDF rat assessed as VLDL level at 30 mg/kg for 9 days by FPLC analysis (reference value: 35 mg/dL); type: functional, Zucker
Mus musculus [25] = experiment: Antidyslipidemic activity in western-diet fed mouse expressing LDL-receptor (-/-) assessed as decrease in very-low density lipoprotein level at 1 mg/kg qd for a week administered via gavage by FPLC analysis; type: functional; conditions: po; how it was run: as §3
Mus musculus [26] = experiment: Antidyslipidemic activity in western-diet fed mouse expressing LDL-receptor (-/-) assessed as decrease in very-low density lipoprotein level at 3 mg/kg qd for a week administered via gavage by FPLC analysis; type: functional; conditions: po; how it was run: as §3
[27] = Tmax in Sprague-Dawley rat at 3 mg/kg, po by LC-MS/MS analysis; type: ADME, organism-based; conditions: in vivo
How it was run: (§5)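 Oral/nasogastric dosing at 3 mpk in 1.0% CMC/0.25% PS80/0.05% antifoam in purified water. Plasma samples collected and analyzed by LC-MS/MS; parameters reported as mean ± SD, N=2-3.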

Mus musculus [28] = experiment: Antidyslipidemic activity in western-diet fed mouse expressing LDL-receptor (-/-) assessed as decrease in total cholesterol level at 1 mg/kg qd for a week administered via gavage […]; type: functional; conditions: po; how it was run: as §4
[29] = Terminal half life in Sprague-Dawley rat at 3 mg/kg, po by LC-MS/MS analysis; type: ADME, organism-based; conditions: in vivo, read-out: beta t1/2 (converted); how it was run: as §5
[30] = Volume of distribution at steady state in beagle dog at 1 mg/kg, iv by LC-MS/MS analysis; type: ADME, organism-based, Canis lupus familiaris; conditions: in vivo, read-out: Vdss; how it was run: as §2
Mus musculus [31] = experiment: Antidyslipidemic activity in western-diet fed mouse expressing LDL-receptor (-/-) assessed as decrease in triglyceride level administered once daily for a week via gavage […]; type: functional; conditions: po; how it was run: as §4

Cmax [1]: 221 ng/mL
AUC(0-t) at 24 h [2]: 1780 ng·h/mL
C0 [3]: 2530 ng/mL
AUC(0-t) at 24 h [5]: 365 ng·h/mL
AUC(0-t) at 24 h [6]: 2300 ng·h/mL
Cmax [7]: 1240 ng/mL
fraction unbound [8]: 0.02
clearance [11]: 30 mL/min/kg
AUC(0-t) at 24 h [16]: 4690 ng·h/mL
half-life [18]: 2 h
Vd [20]: 0.597 L/kg
Tmax [27]: 1.08 h
half-life [29]: 2 h
Vd [30]: 2.48 L/kg
SMILES: Cn1cc(C(=O)O)c2ccc(N3CCC(OCc4c(-c5c(Cl)cccc5Cl)noc4C4CC4)CC3)cc21 [TERN-101]
inhibition in vivo at 1 mg/kg (Mus musculus [4]): 1%
Activity (Rattus norvegicus [9]): 21.9 mg/dL
inhibition in vivo at 10 mg/kg (Mus musculus [10]): 96%
Activity (Rattus norvegicus [12]): 18.2 mg/dL
Activity (Rattus norvegicus [13]): 74.4 mg/dL
inhibition in vivo at 3 mg/kg (Mus musculus [14]): 15%
Activity (Rattus norvegicus [15]): 62.5 mg/dL
inhibition in vivo at 10 mg/kg (Mus musculus [17]): 76%
Activity (Rattus norvegicus [19]): 8.5 mg/dL
inhibition in vivo at 10 mg/kg (Mus musculus [21]): 80%
inhibition in vivo at 10 mg/kg (Mus musculus [22]): 50%
Activity (Rattus norvegicus [23]): 95 mg/dL
Activity (Rattus norvegicus [24]): 13.2 mg/dL
inhibition in vivo at 1 mg/kg (Mus musculus [25]): 59%
inhibition in vivo at 3 mg/kg (Mus musculus [26]): 78%
inhibition in vivo at 1 mg/kg (Mus musculus [28]): 37%
ED50 (Mus musculus [31]): 3.4 mg/kg
